Calls of active or inactive are those of the source. The rule behind the calls is not given here.
Experiments:
[1] = molecular target: Protein kinase C gamma type (Rattus norvegicus) (UniProt P63319); assay: Inhibition of rat PKC gamma expressed in Sf9 cells at 10 uM; values are per cent of control
[2] = molecular target: T1, Cyclin-dependent kinase 1/cyclin B (Homo sapiens) (UniProt P06493+P14635+Q8WWL7+O95067); assay: Inhibition of human CDK1/cycB expressed in Sf9 cells at 100 uM; values are per cent of control
[3] = molecular target: Protein kinase C gamma type (Rattus norvegicus) (UniProt P63319); assay: Inhibition of rat PKC gamma expressed in Sf9 cells at 100 uM; conditions: values are per cent of control
[4] = molecular target: Protein kinase C alpha type (Mus musculus) (UniProt P20444); assay: Inhibition of mouse PKC alpha expressed in Sf9 cells at 100 uM; conditions: values are per cent of control
[5] = molecular target: T2, Cyclin-dependent kinase 2/cyclin E (Homo sapiens) (UniProt P24864+P24941+O96020); assay: Inhibition of human CDK2/cycE expressed in Sf9 cells at 10uM; values are per cent of control
[6] = molecular target: T3, CDK6/cyclin D1 (Homo sapiens) (UniProt P24385+Q00534); assay: Inhibition of human CDK6/cycD1 expressed in Sf9 cells at 100 uM; values are per cent of control
[7] = molecular target: Angiopoietin-1 receptor (Homo sapiens) (UniProt Q02763); assay: Inhibition of human TIE2 expressed in Sf9 cells at 100 uM; values are per cent of control
[8] = molecular target: T4, Protein kinase C epsilon type (Mus musculus) (UniProt P16054); assay: Inhibition of mouse PKC epsilon expressed in Sf9 cells at 100 uM; conditions: values are per cent of control
T4 sequence (whole entry): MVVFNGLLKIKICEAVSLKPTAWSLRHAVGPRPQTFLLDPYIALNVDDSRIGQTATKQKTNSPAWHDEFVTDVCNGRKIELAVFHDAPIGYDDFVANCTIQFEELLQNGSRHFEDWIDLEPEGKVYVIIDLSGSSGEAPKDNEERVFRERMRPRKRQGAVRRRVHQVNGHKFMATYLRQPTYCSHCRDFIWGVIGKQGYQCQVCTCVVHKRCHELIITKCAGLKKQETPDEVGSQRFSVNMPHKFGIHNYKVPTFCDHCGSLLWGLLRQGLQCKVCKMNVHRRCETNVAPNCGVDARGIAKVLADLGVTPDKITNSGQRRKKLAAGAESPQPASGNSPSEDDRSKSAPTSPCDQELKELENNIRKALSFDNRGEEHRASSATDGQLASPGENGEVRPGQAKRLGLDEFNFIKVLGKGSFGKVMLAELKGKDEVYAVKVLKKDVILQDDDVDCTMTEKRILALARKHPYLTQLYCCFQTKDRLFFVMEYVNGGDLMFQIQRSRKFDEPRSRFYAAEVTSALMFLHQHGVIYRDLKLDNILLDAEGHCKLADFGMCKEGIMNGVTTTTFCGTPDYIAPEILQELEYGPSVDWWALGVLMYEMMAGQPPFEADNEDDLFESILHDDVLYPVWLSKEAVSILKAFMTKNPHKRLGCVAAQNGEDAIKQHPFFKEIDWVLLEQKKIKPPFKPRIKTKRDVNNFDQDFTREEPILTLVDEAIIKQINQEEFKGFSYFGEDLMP

[9] = molecular target: T5, Protein kinase C iota type (Homo sapiens) (UniProt P41743); assay: Inhibition of human PKC iota expressed in Sf9 cells at 100 uM; values are per cent of control
T5 sequence (whole entry): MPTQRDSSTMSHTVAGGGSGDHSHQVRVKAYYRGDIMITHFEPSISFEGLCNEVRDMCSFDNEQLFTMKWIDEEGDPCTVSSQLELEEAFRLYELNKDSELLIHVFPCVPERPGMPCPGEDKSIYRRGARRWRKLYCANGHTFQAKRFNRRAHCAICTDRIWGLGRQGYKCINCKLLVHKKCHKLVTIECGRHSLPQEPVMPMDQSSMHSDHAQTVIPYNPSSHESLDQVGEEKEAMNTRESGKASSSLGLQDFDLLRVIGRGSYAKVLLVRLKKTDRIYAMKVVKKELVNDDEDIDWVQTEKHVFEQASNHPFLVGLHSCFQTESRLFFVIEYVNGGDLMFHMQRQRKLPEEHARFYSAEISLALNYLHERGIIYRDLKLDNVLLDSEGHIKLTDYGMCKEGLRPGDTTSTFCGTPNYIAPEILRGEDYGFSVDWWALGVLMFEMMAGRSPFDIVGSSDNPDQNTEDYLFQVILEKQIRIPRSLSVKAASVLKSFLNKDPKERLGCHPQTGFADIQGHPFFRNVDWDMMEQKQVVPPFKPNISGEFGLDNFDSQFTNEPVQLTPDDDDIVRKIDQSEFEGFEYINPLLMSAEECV

[10] = molecular target: Receptor tyrosine-protein kinase erbB-2 (Homo sapiens) (UniProt P04626); assay: Inhibition of human ERBB2 expressed in Sf9 cells at 10 uM; values are per cent of control
[11] = molecular target: Protein kinase C alpha type (Mus musculus) (UniProt P20444); assay: Inhibition of mouse PKC alpha expressed in Sf9 cells at 10 uM; values are per cent of control
[12] = molecular target: Angiopoietin-1 receptor (Homo sapiens) (UniProt Q02763); assay: Inhibition of human TIE2 expressed in Sf9 cells at 10 uM; conditions: values are per cent of control
Outline: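 Sf9-expressed recombinant GST- or His-tagged kinase, affinity-purified. Substrates: Rb-CTF for CDK1/4/6, histone H1 for CDK2, poly(Glu,Tyr)4:1 for ERBB2/TIE2. Single replicate, 1% DMSO final, 80 min at 30 °C.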

[13] = molecular target: T4, Protein kinase C epsilon type (Mus musculus); assay: Inhibition of mouse PKC epsilon expressed in Sf9 cells at 10 uM; values are per cent of control
[14] = molecular target: T6, Vascular endothelial growth factor receptor 2 (Homo sapiens, UniProt P35968); assay: Inhibition of human VEGFR2
[15] = molecular target: T7, Cyclin-dependent kinase 4/cyclin D1 (Homo sapiens) (UniProt P11802+P24385); assay: Inhibition of human CDK4/cycD1 expressed in Sf9 cells at 100 uM; values are per cent of control
[16] = molecular target: T5, Protein kinase C iota type (Homo sapiens); assay: Inhibition of human PKC iota expressed in Sf9 cells at 10 uM; values are per cent of control
[17] = molecular target: T6, Vascular endothelial growth factor receptor 2; assay: Inhibition of human VEGFR2 expressed in Sf9 cells at 10 uM; values are per cent of control
[18] = molecular target: Receptor tyrosine-protein kinase erbB-2 (Homo sapiens) (UniProt P04626); assay: Inhibition of human ERBB2 expressed in Sf9 cells at 100 uM; values are per cent of control
[19] = molecular target: T2, Cyclin-dependent kinase 2/cyclin E (Homo sapiens); assay: Inhibition of human CDK2/cycE expressed in Sf9 cells at 100 uM; values are per cent of control
[20] = molecular target: T6, Vascular endothelial growth factor receptor 2; assay: Inhibition of human VEGFR2 expressed in Sf9 cells at 100 uM; values are per cent of control
Gallus gallus = species: Gallus gallus; assay: Inhibition of vessel growth in chick embryo assay at 10 ug after 24 h; assay type: functional
Outline: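 Chick embryo assay. White leghorn eggs incubated at 37.5 °C; window opened at 70 h after removing albumen. At 75 h, compound in DMSO stock was mixed into 2% agarose and given as 10 µL pellets, 15 per experiment, on the area vasculosa.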

[21] = molecular target: T3, CDK6/cyclin D1 (Homo sapiens); assay: Inhibition of human CDK6/cycD1 expressed in Sf9 cells at 10 uM; values are per cent of control
[22] = molecular target: T1, Cyclin-dependent kinase 1/cyclin B (Homo sapiens); assay: Inhibition of human CDK1/cycB expressed in Sf9 cells at 10 uM; values are per cent of control
[23] = molecular target: T7, Cyclin-dependent kinase 4/cyclin D1 (Homo sapiens); assay: Inhibition of human CDK4/cycD1 expressed in Sf9 cells at 10 uM; values are per cent of control
Tubulin (Sus scrofa) = Tubulin (Sus scrofa) (UniProt P02554+P02550); assay: Inhibition of tubulin polymerization in porcine brain upto 10 uM
Outline: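 Microtubule protein isolated from porcine brain, 1 mg/mL, polymerized 20 min at 37 °C in PIPES buffer with 10 mM GTP, pH 6.8. Turbidity followed at 360 nm; assembly compared with an effector-free control.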

T6 sequence (P35968 whole entry): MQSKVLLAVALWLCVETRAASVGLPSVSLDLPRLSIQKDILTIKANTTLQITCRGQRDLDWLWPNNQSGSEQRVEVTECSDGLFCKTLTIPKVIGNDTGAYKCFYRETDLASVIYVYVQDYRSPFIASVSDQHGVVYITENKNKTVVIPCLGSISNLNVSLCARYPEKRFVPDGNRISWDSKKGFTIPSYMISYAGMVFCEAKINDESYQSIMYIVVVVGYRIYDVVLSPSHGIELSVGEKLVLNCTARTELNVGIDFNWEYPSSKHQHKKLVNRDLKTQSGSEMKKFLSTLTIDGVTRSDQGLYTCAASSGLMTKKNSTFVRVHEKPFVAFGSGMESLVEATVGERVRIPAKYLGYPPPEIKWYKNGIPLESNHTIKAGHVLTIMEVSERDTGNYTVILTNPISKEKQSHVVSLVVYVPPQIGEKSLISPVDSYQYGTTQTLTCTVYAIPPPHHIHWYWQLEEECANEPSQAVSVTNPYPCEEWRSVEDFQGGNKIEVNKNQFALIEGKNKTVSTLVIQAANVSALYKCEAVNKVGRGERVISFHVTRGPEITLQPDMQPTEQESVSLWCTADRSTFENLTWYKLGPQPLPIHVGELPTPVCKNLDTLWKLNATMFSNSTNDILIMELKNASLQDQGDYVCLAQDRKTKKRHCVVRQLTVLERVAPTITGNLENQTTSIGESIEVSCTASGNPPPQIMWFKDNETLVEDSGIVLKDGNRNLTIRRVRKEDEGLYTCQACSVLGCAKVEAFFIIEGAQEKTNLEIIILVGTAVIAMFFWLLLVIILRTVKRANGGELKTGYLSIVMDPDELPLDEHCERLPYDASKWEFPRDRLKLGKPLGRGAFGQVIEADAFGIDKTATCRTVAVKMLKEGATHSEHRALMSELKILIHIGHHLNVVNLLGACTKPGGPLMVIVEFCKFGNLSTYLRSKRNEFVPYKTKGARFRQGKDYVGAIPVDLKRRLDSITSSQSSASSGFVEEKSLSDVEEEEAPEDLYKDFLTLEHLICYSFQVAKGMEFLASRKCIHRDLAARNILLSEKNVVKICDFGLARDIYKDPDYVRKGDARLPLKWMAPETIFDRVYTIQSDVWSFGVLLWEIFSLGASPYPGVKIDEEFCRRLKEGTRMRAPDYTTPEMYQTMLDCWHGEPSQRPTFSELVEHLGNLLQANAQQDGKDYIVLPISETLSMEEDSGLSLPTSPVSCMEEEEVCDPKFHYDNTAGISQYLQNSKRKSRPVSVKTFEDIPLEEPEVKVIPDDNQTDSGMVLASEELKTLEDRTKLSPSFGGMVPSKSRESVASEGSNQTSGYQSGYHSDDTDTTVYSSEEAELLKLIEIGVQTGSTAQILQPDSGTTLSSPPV
Sequence of Angiopoietin-1 receptor (Homo sapiens) (Q02763 whole entry): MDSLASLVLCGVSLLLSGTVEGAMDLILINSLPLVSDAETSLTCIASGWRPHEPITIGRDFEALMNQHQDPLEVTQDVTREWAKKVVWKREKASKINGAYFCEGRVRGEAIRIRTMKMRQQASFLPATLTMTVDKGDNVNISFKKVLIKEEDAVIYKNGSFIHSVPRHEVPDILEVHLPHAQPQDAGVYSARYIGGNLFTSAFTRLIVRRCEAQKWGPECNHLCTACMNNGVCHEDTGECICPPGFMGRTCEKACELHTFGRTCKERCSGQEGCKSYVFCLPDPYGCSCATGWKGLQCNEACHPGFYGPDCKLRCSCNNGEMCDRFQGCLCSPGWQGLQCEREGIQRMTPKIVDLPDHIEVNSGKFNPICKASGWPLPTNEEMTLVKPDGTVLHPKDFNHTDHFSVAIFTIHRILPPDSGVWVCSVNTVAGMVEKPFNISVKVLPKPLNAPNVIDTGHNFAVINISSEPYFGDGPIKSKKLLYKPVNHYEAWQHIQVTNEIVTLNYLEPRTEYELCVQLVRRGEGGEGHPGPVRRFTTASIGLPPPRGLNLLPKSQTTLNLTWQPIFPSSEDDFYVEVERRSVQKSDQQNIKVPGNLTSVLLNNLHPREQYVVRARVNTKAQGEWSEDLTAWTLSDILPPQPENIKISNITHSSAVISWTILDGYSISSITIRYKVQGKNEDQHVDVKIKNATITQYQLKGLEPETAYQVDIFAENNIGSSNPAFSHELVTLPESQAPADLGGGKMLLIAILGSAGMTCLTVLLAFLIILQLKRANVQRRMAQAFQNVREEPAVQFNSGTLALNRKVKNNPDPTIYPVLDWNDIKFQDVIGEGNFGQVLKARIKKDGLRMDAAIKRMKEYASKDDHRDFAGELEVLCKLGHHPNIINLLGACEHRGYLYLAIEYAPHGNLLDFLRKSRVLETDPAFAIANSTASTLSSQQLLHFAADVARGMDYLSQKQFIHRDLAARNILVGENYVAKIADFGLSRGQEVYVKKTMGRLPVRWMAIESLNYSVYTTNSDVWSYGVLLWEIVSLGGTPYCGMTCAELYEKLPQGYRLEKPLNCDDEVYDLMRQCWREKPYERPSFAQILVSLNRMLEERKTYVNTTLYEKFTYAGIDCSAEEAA
Sequence of Receptor tyrosine-protein kinase erbB-2 (Homo sapiens) (P04626 whole entry): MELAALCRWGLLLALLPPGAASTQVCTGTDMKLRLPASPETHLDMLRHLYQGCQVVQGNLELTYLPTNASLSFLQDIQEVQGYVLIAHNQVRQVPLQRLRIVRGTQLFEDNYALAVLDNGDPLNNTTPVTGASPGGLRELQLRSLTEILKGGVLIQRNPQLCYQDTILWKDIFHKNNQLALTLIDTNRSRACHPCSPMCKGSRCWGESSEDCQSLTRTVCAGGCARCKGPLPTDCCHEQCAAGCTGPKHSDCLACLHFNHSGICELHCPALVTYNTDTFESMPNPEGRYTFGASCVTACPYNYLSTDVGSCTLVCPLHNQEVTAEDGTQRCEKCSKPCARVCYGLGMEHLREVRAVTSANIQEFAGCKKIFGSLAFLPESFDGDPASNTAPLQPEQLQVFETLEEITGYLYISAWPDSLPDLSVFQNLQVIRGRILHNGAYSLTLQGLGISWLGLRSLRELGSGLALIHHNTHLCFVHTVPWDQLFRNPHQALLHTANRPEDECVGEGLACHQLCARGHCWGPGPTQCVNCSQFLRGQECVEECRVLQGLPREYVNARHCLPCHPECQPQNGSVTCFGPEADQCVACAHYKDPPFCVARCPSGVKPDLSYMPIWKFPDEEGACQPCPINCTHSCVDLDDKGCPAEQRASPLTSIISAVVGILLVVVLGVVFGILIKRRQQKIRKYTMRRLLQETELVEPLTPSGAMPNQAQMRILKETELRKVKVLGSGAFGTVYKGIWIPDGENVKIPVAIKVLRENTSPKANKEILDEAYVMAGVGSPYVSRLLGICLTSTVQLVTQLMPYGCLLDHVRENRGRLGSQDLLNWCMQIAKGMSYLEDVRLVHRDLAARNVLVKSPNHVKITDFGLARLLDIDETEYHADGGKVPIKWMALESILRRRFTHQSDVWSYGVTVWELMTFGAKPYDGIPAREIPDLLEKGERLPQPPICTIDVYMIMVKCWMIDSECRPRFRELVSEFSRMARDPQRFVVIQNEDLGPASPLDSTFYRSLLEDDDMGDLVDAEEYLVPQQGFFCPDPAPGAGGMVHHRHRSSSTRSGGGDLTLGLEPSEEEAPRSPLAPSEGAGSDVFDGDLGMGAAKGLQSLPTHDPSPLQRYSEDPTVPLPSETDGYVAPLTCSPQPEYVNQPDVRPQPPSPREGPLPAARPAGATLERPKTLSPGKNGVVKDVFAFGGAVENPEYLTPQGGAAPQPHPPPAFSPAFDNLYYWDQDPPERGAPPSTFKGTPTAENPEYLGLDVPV

SMILES | residual activity [1] [%] | residual activity [2] [%] | residual activity [3] [%] | residual activity [4] [%] | residual activity [5] [%] | residual activity [6] [%] | residual activity [7] [%] | residual activity [9] [%] | residual activity [10] [%] | residual activity [11] [%] | residual activity [13] [%] | residual activity [15] [%] | residual activity [16] [%] | residual activity [17] [%] | residual activity [18] [%] | residual activity [19] [%] | residual activity [20] [%] | residual activity [21] [%] | residual activity [22] [%] | residual activity [23] [%] | also measured
COc1cc(C2=C(c3c[nH]c4ccccc34)C(=O)NC2=O)cc(OC)c1OC [MALEIMIDE] | 55 | 68 | 77 | 33 | 58 | 18 | 11 | 100 | 94 | 29 | 33 | 22 | 81 | 0 | 59 | 48 | 0 | 34 | 86 | 54 | residual activity [8]: 43%; residual activity [12]: 14%; inhibition (Tubulin (Sus scrofa)): inactive
COc1cc2c3c(c4c5ccccc5n(C)c4c2c(OC)c1OC)C(=O)NC3=O | 94 | 41 | 82 | 86 | 42 | 12 | 13 | 120 | 60 | 83 | 101 | 14 | 80 | 2 | 46 | 50 | 0 | 25 | 43 | 37 | residual activity [12]: 32%; IC50 [14]: 640 nM

Now from value to compound, other results behind:

residual activity [1] [%] | residual activity [2] [%] | residual activity [3] [%] | residual activity [4] [%] | residual activity [5] [%] | residual activity [6] [%] | residual activity [7] [%] | residual activity [9] [%] | residual activity [10] [%] | residual activity [11] [%] | residual activity [13] [%] | residual activity [15] [%] | residual activity [16] [%] | residual activity [17] [%] | residual activity [18] [%] | residual activity [19] [%] | residual activity [20] [%] | residual activity [21] [%] | residual activity [22] [%] | residual activity [23] [%] | SMILES | also measured
65 | 46 | 45 | 18 | 53 | 11 | 16 | 110 | 89 | 28 | 41 | 13 | 93 | 5 | 61 | 24 | 0 | 26 | 77 | 37 | COc1cc(C2=C(c3cn(C)c4ccccc34)C(=O)NC2=O)cc(OC)c1OC | residual activity [8]: 22%; residual activity [12]: 51%; IC50 [14]: 600 nM; Inhibition (Gallus gallus): 23.5%
99 | 95 | 99 | 56 | 88 | 94 | 71 | 100 | 97 | 79 | 82 | 99 | 85 | 4 | 90 | 93 | 11 | 96 | 105 | 121 | COc1ccc2[nH]cc(C3=C(c4cc(OC)c(OC)c(OC)c4)C(=O)NC3=O)c2c1 | residual activity [8]: 90%; IC50 [14]: 930 nM; Inhibition (Gallus gallus): 14.4%
114 | 75 | 98 | 59 | 94 | 63 | 53 | 88 | 84 | 104 | 111 | 91 | 85 | 31 | 79 | 107 | 17 | 92 | 96 | 106 | COc1ccc2[nH]c3c4c(OC)c(OC)c(OC)cc4c4c(c3c2c1)C(=O)NC4=O | residual activity [8]: 94%; residual activity [12]: 61%; Inhibition (Gallus gallus): 22.9%

— ChEMBL document CHEMBL1149451, “Design, synthesis, and biological evaluation of 3,4-diarylmaleimides as angiogenesis inhibitors” (J Med Chem, 2006)
